Legend:
Rattus norvegicus [1] = assay: Ratio of the biodistribution in tumor to liver 48 hours after iv injection in walker tumor bearing rat; assay type: ADME, organism-based; conditions: in vivo
In short: (§1)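 Walker 256 tumor-bearing female Sprague–Dawley rats were given 5–10 μCi of radioiodinated agent in Tween-20/saline iv by tail vein (n = 3 per time point). After dissection and decay-corrected counting, tumor % ID/g was divided by blood or liver % ID/g.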

Rattus norvegicus [2] = assay: Biodistribution in muscle 24 hours after iv injection in walker tumor bearing rat; assay type: ADME, organism-based, Muscle tissue; conditions: in vivo
In short: (§2)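 Female Sprague–Dawley rats (200–250 g) were inoculated in the right hind limb with 5.0 × 10⁶ Walker 256 cells in saline and used 6–10 days later, when tumors averaged 10 g. The radioiodinated agent, in 2–3% Tween-20/saline after ethanol removal, was given as 5–10 μCi in 0.5 mL by tail vein to anesthetized rats. Tissues were dissected, weighed and counted with decay correction. Values are % ID/g, mean ± SEM, n = 3.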

Rattus norvegicus [3] = assay: Biodistribution in lung 24 hours after iv injection in walker tumor bearing rat; assay type: ADME, organism-based; conditions: in vivo; in short: as §2
Rattus norvegicus [4] = assay: Biodistribution in tumor 48 hours after iv injection in walker tumor bearing rat; assay type: ADME, organism-based; conditions: in vivo; in short: as §2
Rattus norvegicus [5] = assay: Biodistribution in duodenum 24 hours after iv injection in walker tumor bearing rat; assay type: ADME, organism-based; conditions: in vivo; in short: as §2
Rattus norvegicus [6] = assay: Biodistribution in blood 24 hours after iv injection in walker tumor bearing rat; assay type: ADME, organism-based; conditions: in vivo; in short: as §2
Rattus norvegicus [7] = assay: Biodistribution in liver 24 hours after iv injection in walker tumor bearing rat; assay type: ADME, organism-based; conditions: in vivo; in short: as §2
Rattus norvegicus [8] = assay: Ratio of the biodistribution in tumor to blood 24 hours after iv injection in walker tumor bearing rat; assay type: ADME, organism-based; conditions: tumour; in short: as §1
Rattus norvegicus [9] = assay: Biodistribution in muscle 48 hours after iv injection in walker tumor bearing rat; assay type: ADME, organism-based, Muscle tissue; conditions: in vivo; in short: as §2
Rattus norvegicus [10] = assay: Ratio of the biodistribution in tumor to liver 24 hours after iv injection in walker tumor bearing rat; assay type: ADME, organism-based; conditions: in vivo; in short: as §1
Rattus norvegicus [11] = assay: Biodistribution in lung 48 hours after iv injection in walker tumor bearing rat; assay type: ADME, organism-based; conditions: in vivo; in short: as §2
Rattus norvegicus [12] = assay: Biodistribution in tumor 24 hours after iv injection in walker tumor bearing rat; assay type: ADME, organism-based; conditions: in vivo; in short: as §2
Rattus norvegicus [13] = assay: Biodistribution in ovary 24 hours after iv injection in walker tumor bearing rat; assay type: ADME, organism-based, Female gonad; conditions: in vivo; in short: as §2
Rattus norvegicus [14] = assay: Biodistribution in injected site 24 hours after iv injection in walker tumor bearing rat; assay type: ADME, organism-based; conditions: in vivo; in short: as §2
Rattus norvegicus [15] = assay: Biodistribution in liver 48 hours after iv injection in walker tumor bearing rat; assay type: ADME, organism-based; conditions: in vivo; in short: as §2
Rattus norvegicus [16] = assay: Biodistribution in kidney 48 hours after iv injection in walker tumor bearing rat; assay type: ADME, organism-based; conditions: in vivo; in short: as §2
Rattus norvegicus [17] = assay: Biodistribution in plasma 48 hours after iv injection in walker tumor bearing rat; assay type: ADME, organism-based; conditions: in vivo; in short: as §2
Rattus norvegicus [18] = assay: Biodistribution in ovary 48 hours after iv injection in walker tumor bearing rat; assay type: ADME, organism-based, Female gonad; conditions: in vivo; in short: as §2
Rattus norvegicus [19] = assay: Biodistribution in spleen 24 hours after iv injection in walker tumor bearing rat; assay type: ADME, organism-based; conditions: in vivo; in short: as §2
Rattus norvegicus [20] = assay: Biodistribution in blood 48 hours after iv injection in walker tumor bearing rat; assay type: ADME, organism-based; conditions: in vivo; in short: as §2
Rattus norvegicus [21] = assay: Ratio of the biodistribution in tumor to blood 48 hours after iv injection in walker tumor bearing rat; assay type: ADME, organism-based; conditions: in vivo; in short: as §1
Rattus norvegicus [22] = assay: Biodistribution in injected site 48 hours after iv injection in walker tumor bearing rat; assay type: ADME, organism-based; conditions: in vivo; in short: as §2
Rattus norvegicus [23] = assay: Biodistribution in plasma 24 hours after iv injection in walker tumor bearing rat; assay type: ADME, organism-based; conditions: in vivo; in short: as §2
Rattus norvegicus [24] = assay: Biodistribution in thyroid 48 hours after iv injection in walker tumor bearing rat; assay type: ADME, organism-based, Thyroid gland; conditions: in vivo; in short: as §2
Rattus norvegicus [25] = assay: Biodistribution in spleen 48 hours after iv injection in walker tumor bearing rat; assay type: ADME, organism-based; conditions: in vivo; in short: as §2
Rattus norvegicus [26] = assay: Biodistribution in kidney 24 hours after iv injection in walker tumor bearing rat; assay type: ADME, organism-based; conditions: in vivo; in short: as §2
Rattus norvegicus [27] = assay: Biodistribution in duodenum 48 hours after iv injection in walker tumor bearing rat; assay type: ADME, organism-based; conditions: in vivo; in short: as §2
Rattus norvegicus [28] = assay: Biodistribution in thyroid 24 hours after iv injection in walker tumor bearing rat; assay type: ADME, organism-based, Thyroid gland; conditions: in vivo; in short: as §2

Row | ID/g (Rattus norvegicus [1]) | ID/g (Rattus norvegicus [2]) [%] | ID/g (Rattus norvegicus [3]) [%] | ID/g (Rattus norvegicus [4]) [%] | ID/g (Rattus norvegicus [5]) [%] | ID/g (Rattus norvegicus [6]) [%] | ID/g (Rattus norvegicus [7]) [%] | ID/g (Rattus norvegicus [8]) | ID/g (Rattus norvegicus [9]) [%] | ID/g (Rattus norvegicus [10]) | ID/g (Rattus norvegicus [11]) [%] | ID/g (Rattus norvegicus [12]) [%] | ID/g (Rattus norvegicus [13]) [%] | ID/g (Rattus norvegicus [14]) [%] | ID/g (Rattus norvegicus [15]) [%] | ID/g (Rattus norvegicus [16]) [%] | ID/g (Rattus norvegicus [17]) [%] | ID/g (Rattus norvegicus [18]) [%] | ID/g (Rattus norvegicus [19]) [%] | ID/g (Rattus norvegicus [20]) [%] | SMILES | also measured
1 | 2 | 0.05 | 0.35 | 0.45 | 1.04 | 0.07 | 0.53 | 11.1 | 0.02 | 1.5 | 0.14 | 0.78 | 0.31 | 0.26 | 0.23 | 0.16 | 0.03 | 0.14 | 0.43 | 0.03 | CO[C@@H](COCCCCCCCCCCCCc1cccc(I)c1)COP(=O)([O-])OCC[N+](C)(C)C | ID/g (Rattus norvegicus [21]): 15; ID/g (Rattus norvegicus [22]): 0.24%; ID/g (Rattus norvegicus [23]): 0.06%; ID/g (Rattus norvegicus [24]): 13.69%; ID/g (Rattus norvegicus [25]): 0.1%; ID/g (Rattus norvegicus [26]): 0.37%; ID/g (Rattus norvegicus [27]): 0.23%; ID/g (Rattus norvegicus [28]): 10.33%
2 | 1.7 | 0.04 | 0.29 | 0.43 | 0.73 | 0.05 | 0.52 | 11 | 0.02 | 1.1 | 0.14 | 0.55 | 0.28 | 0.23 | 0.25 | 0.2 | 0.03 | 0.14 | 0.37 | 0.03 | CO[C@H](COCCCCCCCCCCCCc1cccc(I)c1)COP(=O)([O-])OCC[N+](C)(C)C | ID/g (Rattus norvegicus [21]): 14.3; ID/g (Rattus norvegicus [22]): 0.25%; ID/g (Rattus norvegicus [23]): 0.06%; ID/g (Rattus norvegicus [24]): 24.11%; ID/g (Rattus norvegicus [25]): 0.1%; ID/g (Rattus norvegicus [26]): 0.33%; ID/g (Rattus norvegicus [27]): 0.34%; ID/g (Rattus norvegicus [28]): 23.81%
3 | 1.6 | 0.04 | 0.34 | 0.56 | 1.12 | 0.07 | 0.81 | 12.1 | 0.03 | 1.1 | 0.2 | 0.85 | 0.37 | 0.24 | 0.35 | 0.24 | 0.05 | 0.27 | 0.42 | 0.05 | COC(COCCCCCCCCCCCCc1cccc(I)c1)COP(=O)([O-])OCC[N+](C)(C)C (racemic) | ID/g (Rattus norvegicus [21]): 11.2; ID/g (Rattus norvegicus [22]): 0.17%; ID/g (Rattus norvegicus [23]): 0.1%; ID/g (Rattus norvegicus [24]): 24.44%; ID/g (Rattus norvegicus [25]): 0.17%; ID/g (Rattus norvegicus [26]): 0.46%; ID/g (Rattus norvegicus [27]): 0.44%; ID/g (Rattus norvegicus [28]): 47.22%

Source: ChEMBL document CHEMBL1128508, “Synthesis and biological evaluation of radioiodinated phospholipid ether stereoisomers” (J Med Chem, 1995)
